What was measured:
[1] = biological target: T1, Amine oxidase [flavin-containing] A (Homo sapiens, UniProt P21397); assay: Inhibition of human recombinant MAO-A expressed in baculovirus infected BTI-TN-5B1-4 insect cells using tyramine as substrate preincubated for 1 hr followed by substrate addition and measured after 30 mins by resazurin dye-based fluorescence assay
T1 sequence (P21397 whole entry): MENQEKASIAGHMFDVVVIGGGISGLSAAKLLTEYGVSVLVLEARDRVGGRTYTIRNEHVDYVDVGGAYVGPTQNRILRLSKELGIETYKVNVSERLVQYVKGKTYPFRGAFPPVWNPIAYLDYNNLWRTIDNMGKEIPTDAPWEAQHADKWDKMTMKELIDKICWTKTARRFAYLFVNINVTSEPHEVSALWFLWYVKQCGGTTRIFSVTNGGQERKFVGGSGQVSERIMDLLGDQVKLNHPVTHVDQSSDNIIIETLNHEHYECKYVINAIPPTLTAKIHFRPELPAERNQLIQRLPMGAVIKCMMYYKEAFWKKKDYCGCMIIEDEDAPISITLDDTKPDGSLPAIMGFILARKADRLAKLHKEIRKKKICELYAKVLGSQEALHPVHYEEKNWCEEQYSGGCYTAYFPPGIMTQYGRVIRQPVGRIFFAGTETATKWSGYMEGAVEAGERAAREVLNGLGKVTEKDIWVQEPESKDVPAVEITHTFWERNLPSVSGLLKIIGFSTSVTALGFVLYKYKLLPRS

[2] = tested on: P-gp (MDR1); assay: Efflux ratio of apparent permeability in MDCK2-MDR1 cells at 10 uM after 1 hr in absence of P-gp inhibitor verapamil by UPLC-MS/MS analysis; type: ADME, cell-based, Canis lupus familiaris; conditions: dog, MDCK-MDR1
How it was run: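 MDCK-WT (MEM-α/10% FBS) or MDCK-MDR1 II (DMEM/10% FBS) cells were grown 3 days on 12-well transwells. Integrity was checked by TEER and 100 μM Lucifer yellow. Cells were washed in HBSS/10 mM HEPES. Compound at 10 μM was added apically or basally, in triplicate, ±100 μM verapamil. Receiver sampled at 1 h by UPLC-MS/MS. Efflux ratio = Papp B→A / Papp A→B.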

[3] = Metabolic stability in human plasma assessed as parent compound remaining at 5 uM after 4 hrs by UPLC-MS/MS analysis; type: ADME, cell-free; conditions: read-out: Stability
How it was run: (§1)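 Compound at 5 μM was incubated in mouse or human plasma at 37 °C with shaking. Sampled at 0, 5, 15, 30, 60, 120 and 240 min and stopped with ice-cold acetonitrile/0.1% formic acid containing internal standard. Supernatants analysed by UPLC-MS/MS for parent remaining. Run in triplicate.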

[4] = Metabolic stability in mouse plasma assessed as parent compound remaining at 5 uM after 4 hrs by UPLC-MS/MS analysis; type: ADME, cell-free; conditions: read-out: Stability; how it was run: as §1
[5] = Metabolic stability in mouse liver microsomes assessed as parent compound remaining at 1 uM after 60 mins in presence of NADPH by UPLC-MS/MS analysis; type: ADME, microsome; conditions: read-out: Stability
How it was run: (§2)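 Compound at 1 μM with 0.5 mg/mL mouse or human liver microsomes in 100 mM potassium phosphate pH 7.4, 3.3 mM MgCl2, 1 mM NADPH, at 37 °C. Started with NADPH; minus-NADPH control run. Stopped at 0, 5, 15, 30, 45 and 60 min with acetonitrile/formic acid plus internal standard. Parent remaining by UPLC-MS/MS, in triplicate.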

[6] = Metabolic stability in human liver microsomes assessed as parent compound remaining at 1 uM after 60 mins by UPLC-MS/MS analysis; type: ADME, microsome; conditions: liver microsomes, read-out: Stability; how it was run: as §2
[7] = Metabolic stability in cryopreserved mouse hepatocytes assessed as parent compound remaining at 1 uM after 60 mins by UPLC-MS/MS analysis; type: ADME, cell-based, Hepatocyte; conditions: read-out: Stability
[8] = tested on: Mus musculus; assay: Acute toxicity in C57BL/6 mouse assessed as abnormal clinical signs at […], sc administered as single dose measured after 24 hrs post-injection; type: organism-based; conditions: in vivo
[9] = Apparent half-life of the terminal disposition phase in C57BL/6 mouse brain at 23.4 mg/kg, sc administered as single dose measured 24 hrs by UPLC-MS/MS analysis; type: ADME, organism-based; conditions: read-out: t1/2 lambda z (converted)
How it was run: (§3)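 15 animals dosed, 3 killed at each of 1, 2, 4, 6 and 24 h. Plasma and brain homogenate (ammonium formate, acidified organic extraction) assayed by UPLC-MS/MS, brain ng/g taken as ng/mL. Noncompartmental parameters exclude values above/below quantification limit or undetected. Kp = AUClast brain/plasma.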

[10] = Ratio of AUClast in brain to plasma in C57BL/6 mouse at 23.4 mg/kg, sc administered as single dose measured 24 hrs by UPLC-MS/MS analysis; type: ADME, organism-based; how it was run: as §3
[11] = Tmax in C57BL/6 mouse brain at 23.4 mg/kg, po administered as single dose measured 24 hrs by UPLC-MS/MS analysis; type: ADME, organism-based; how it was run: as §3
[12] = tested on: Mus musculus; assay: Acute toxicity in C57BL/6 mouse assessed as abnormal clinical signs at […], iv administered as single dose measured after 24 hrs post-injection; type: organism-based; conditions: in vivo
[13] = tested on: Mus musculus; assay: Acute toxicity in C57BL/6 mouse assessed as abnormal clinical signs at […], po administered as single dose measured after 24 hrs post-injection; type: organism-based; conditions: in vivo
[14] = Efflux ratio of apparent permeability in MDCK-WT cells at 10 uM after 1 hr in absence of P-gp inhibitor verapamil by UPLC-MS/MS analysis; conditions: dog
[15] = Tmax in C57BL/6 mouse plasma at 24.5 mg/kg, iv administered as single dose measured 24 hrs by UPLC-MS/MS analysis; type: ADME, organism-based
How it was run: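 Plasma cleaned by protein precipitation with phospholipid removal, then UPLC-MS/MS in MRM mode. Tmax obtained by noncompartmental analysis.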

[16] = Cmax in C57BL/6 mouse plasma at 24.5 mg/kg, iv administered as single dose measured 24 hrs by UPLC-MS/MS analysis; type: ADME, organism-based; parameters: dose 24.5 mg/kg, route intravenous
How it was run: (§4)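 21 animals dosed at 0 min, 3 sacrificed at each of 0, 5, 15, 30 min, 1, 4 and 24 h. Plasma was extracted by protein precipitation with phospholipid removal. Brain was weighed, bead-homogenised in 50 mM ammonium formate and extracted in acidified organic solvent. Quantified by UPLC-MS/MS (MRM). Brain ng/g taken as ng/mL. Parameters came from noncompartmental analysis. Kp = AUClast brain/plasma.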

[17] = Cmax in C57BL/6 mouse brain at 24.5 mg/kg, iv administered as single dose measured 24 hrs by UPLC-MS/MS analysis; type: ADME, organism-based; parameters: dose 24.5 mg/kg, route intravenous; how it was run: as §4
[18] = Apparent half-life of the terminal disposition phase in C57BL/6 mouse plasma at 24.5 mg/kg, sc administered as single dose measured 24 hrs by UPLC-MS/MS analysis; type: ADME, organism-based; conditions: read-out: t1/2 lambda z (converted)
How it was run: (§5)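 15 animals dosed, 3 sacrificed at each of 1, 2, 4, 6 and 24 h. Plasma and brain homogenate were extracted and quantified by UPLC-MS/MS. Parameters came from noncompartmental analysis. Values above or below the limit of quantification, or undetected, were omitted. Kp = AUClast brain/plasma.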

[19] = AUClast in C57BL/6 mouse brain at 24.5 mg/kg, sc administered as single dose measured 24 hrs by UPLC-MS/MS analysis; type: ADME, organism-based; parameters: dose 24.5 mg/kg, time 0 - last, route subcutaneous; how it was run: as §5

Compound: CN(CC(=O)O)[C@H](CC#N)Cc1ccc(OCc2ccc(Cl)c(Cl)c2)cc1
- IC50 [1]: 126 µM
- efflux ratio at 1 h, 10 µM [2]: 1.14
- remaining at 4 h, 5 µM [3]: ≥ 75%
- remaining at 4 h, 5 µM [4]: ≥ 75%
- remaining at 1 h, 1 µM [5]: 39%
- remaining at 1 h, 1 µM [6]: ≥ 90%
- remaining at 1 h, 1 µM [7]: 64%
- Activity [8]: Non-Toxic
- half-life [9]: 1.07 h
- Kp at 24 h [10]: 0.005
- Tmax [11]: 1 h
- Activity [12]: Non-Toxic
- Activity [13]: Non-Toxic
- efflux ratio at 1 h, 10 µM [14]: 1.07

Compound: C[C@H](Cc1ccc(OCc2ccc(Br)c(Cl)c2)cc1)N(C)CC(=O)O
- IC50 [1]: > 50 µM
- efflux ratio at 1 h, 10 µM [2]: 2.12
- remaining at 4 h, 5 µM [3]: ≥ 75%
- remaining at 4 h, 5 µM [4]: ≥ 75%
- remaining at 1 h, 1 µM [5]: 93.4%
- remaining at 1 h, 1 µM [6]: ≥ 90%
- remaining at 1 h, 1 µM [7]: ≥ 90%
- Activity [8]: Non-Toxic
- Tmax [15]: 5 min
- Cmax [16]: 16.7 µg/mL
- Cmax [17]: 0.653 µg/mL
- half-life [18]: 4.81 h
- AUC(0-t) at 24 h [19]: 12.9 µg·h/mL
- Activity [12]: Non-Toxic
- Activity [13]: Non-Toxic
- efflux ratio at 1 h, 10 µM [14]: 1.33
